The structures appear in SMILES notation. Active and inactive are the calls of the source. No cut-off for these calls is given here.

One data set addresses Cytochrome P450 2D6 (Homo sapiens, UniProt P10635). Put plainly: Inhibition of human recombinant CYP2D6 after 20 mins by LC/MS/MS analysis. The class given is ADME.
The target of another data set is Cytochrome P450 3A4 (Homo sapiens, UniProt P08684). Put plainly: Inhibition of human recombinant CYP3A4 after 20 mins by LC/MS/MS analysis. In kind it is ADME.
Cytochrome P450 3A4, sequence (P08684 whole entry): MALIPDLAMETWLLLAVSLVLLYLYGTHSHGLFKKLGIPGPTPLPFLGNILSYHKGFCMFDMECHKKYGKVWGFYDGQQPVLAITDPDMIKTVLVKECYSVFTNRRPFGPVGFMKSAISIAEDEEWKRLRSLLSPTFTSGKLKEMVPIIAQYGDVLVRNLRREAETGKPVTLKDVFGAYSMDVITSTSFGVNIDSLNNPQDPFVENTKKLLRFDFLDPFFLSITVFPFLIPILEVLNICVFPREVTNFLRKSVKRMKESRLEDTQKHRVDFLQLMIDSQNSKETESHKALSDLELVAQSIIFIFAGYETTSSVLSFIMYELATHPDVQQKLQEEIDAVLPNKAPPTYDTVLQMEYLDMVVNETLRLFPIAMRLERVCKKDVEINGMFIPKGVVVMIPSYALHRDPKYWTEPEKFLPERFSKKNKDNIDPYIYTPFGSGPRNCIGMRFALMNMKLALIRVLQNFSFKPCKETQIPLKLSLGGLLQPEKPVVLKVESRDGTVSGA
The subject of another data set is K562. The experiment in a line: Cytotoxicity against human K562 cells after 48 hrs by CellTiter-Glo assay. In kind it is functional, cell-based. To be noted: K562, 48 h. (In general: ATP-based viability assays read luminescence as a measure of living cells.)
For a further data set, the target named is T1, Cytochrome P450 1A2 (Homo sapiens, UniProt P05177).
T1 sequence (P05177 whole entry): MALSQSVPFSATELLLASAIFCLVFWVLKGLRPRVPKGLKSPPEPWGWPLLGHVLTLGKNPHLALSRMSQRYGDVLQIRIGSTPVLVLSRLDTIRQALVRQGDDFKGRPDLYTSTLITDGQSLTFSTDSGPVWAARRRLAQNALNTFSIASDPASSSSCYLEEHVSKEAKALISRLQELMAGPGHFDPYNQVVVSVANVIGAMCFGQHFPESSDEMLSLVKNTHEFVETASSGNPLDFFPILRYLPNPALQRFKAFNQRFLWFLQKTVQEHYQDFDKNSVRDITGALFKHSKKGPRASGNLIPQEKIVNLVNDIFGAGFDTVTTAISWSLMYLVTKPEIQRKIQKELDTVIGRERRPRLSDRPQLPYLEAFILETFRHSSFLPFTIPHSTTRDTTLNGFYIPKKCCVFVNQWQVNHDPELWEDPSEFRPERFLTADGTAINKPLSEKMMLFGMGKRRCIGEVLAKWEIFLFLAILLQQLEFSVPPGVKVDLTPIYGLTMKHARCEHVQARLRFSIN
Put plainly: Inhibition of human recombinant CYP1A2 after 20 mins by LC/MS/MS analysis. In kind it is ADME.

The test system of data set [1] is Epidermal growth factor receptor (Homo sapiens), P00533 [T790M]. The experiment in a line: Inhibition of EGFR T790M mutant (unknown origin) incubated for 5 mins prior to ATP addition measured after 30 mins by HTRF method. In kind it is protein assay.
Epidermal growth factor receptor (Homo sapiens), P00533 [T790M], sequence (P00533 whole entry T790M): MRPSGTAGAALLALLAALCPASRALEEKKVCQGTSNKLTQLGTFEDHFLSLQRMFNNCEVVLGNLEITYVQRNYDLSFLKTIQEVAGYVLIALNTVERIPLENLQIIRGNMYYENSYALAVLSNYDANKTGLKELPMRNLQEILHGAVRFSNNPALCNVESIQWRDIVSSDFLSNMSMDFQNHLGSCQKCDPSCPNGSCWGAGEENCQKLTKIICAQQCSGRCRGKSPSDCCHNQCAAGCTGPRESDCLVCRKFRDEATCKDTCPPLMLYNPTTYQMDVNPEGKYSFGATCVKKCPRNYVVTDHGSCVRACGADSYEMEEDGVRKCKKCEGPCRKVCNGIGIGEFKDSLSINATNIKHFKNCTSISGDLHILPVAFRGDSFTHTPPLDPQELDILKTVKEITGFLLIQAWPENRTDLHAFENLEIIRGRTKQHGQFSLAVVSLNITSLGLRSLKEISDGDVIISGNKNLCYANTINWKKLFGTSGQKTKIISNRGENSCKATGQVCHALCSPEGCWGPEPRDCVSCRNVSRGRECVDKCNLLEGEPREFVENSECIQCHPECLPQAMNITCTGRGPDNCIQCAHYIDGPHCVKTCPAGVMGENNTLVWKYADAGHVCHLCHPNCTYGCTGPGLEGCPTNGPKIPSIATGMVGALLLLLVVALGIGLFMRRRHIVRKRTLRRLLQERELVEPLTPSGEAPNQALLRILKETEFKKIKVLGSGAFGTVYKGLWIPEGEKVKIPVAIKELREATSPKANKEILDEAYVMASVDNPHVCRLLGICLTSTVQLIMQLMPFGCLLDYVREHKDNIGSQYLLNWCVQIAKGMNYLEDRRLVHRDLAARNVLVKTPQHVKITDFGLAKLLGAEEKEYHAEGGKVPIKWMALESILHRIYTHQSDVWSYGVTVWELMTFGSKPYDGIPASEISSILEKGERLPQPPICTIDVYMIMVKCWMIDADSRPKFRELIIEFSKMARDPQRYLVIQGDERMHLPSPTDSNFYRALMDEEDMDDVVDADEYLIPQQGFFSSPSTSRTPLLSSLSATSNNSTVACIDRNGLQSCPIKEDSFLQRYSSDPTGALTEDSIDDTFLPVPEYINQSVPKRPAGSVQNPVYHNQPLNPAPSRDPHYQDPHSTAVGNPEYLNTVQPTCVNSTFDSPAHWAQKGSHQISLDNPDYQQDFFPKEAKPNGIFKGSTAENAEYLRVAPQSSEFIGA
For a further data set, the target named is Cytochrome P450 2C9 (Homo sapiens, UniProt P11712). The experiment in a line: Inhibition of human recombinant CYP2C9 after 20 mins by LC/MS/MS analysis. The class given is ADME.
Cytochrome P450 2C9, sequence (P11712 whole entry): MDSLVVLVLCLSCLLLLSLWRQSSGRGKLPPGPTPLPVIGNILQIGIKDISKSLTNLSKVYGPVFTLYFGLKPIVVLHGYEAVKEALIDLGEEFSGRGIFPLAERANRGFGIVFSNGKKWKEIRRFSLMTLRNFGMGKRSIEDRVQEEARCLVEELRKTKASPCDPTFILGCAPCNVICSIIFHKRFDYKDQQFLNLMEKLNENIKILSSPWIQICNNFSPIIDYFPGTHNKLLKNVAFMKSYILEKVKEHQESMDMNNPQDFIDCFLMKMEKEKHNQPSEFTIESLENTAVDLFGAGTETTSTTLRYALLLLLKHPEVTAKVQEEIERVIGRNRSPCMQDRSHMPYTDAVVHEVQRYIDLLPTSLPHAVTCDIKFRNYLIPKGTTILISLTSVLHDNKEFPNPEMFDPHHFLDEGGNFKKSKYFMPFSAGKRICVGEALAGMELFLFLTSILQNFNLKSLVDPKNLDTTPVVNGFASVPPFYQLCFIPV
The test system of another data set is A549. The experiment in a line: Cytotoxicity against human A549 cells after 48 hrs by CellTiter-Glo assay. In kind it is functional, cell-based. To be noted: A549, 48 h.
For a further data set, the system named is SW-620. Put plainly: Cytotoxicity against human SW620 cells after 48 hrs by CellTiter-Glo assay. The class given is functional, cell-based. To be noted: SW-620, 48 h.
Data set [2] has as its system Mus musculus. Put plainly: Toxicity in nude mouse xenografted with human A431 cells assessed as weight loss at 200 mg/kg/day, po qd after 12 days. In kind it is organism-based, A-431. More on the design: route oral. Particulars: in vivo, 288 h. The procedure, abridged: (§1)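 A431 xenograft; dosing began once tumours reached 50–150 mm³. Mice randomized, n = 6/group, given test agent, gefitinib reference or vehicle by oral gavage once daily at 200 mg/kg/day. Body weight and tumour volume recorded twice weekly; mortality and weight loss noted over treatment (tumour mass read on days 0, 4, 7, 10, 12).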

Data set [3] relates to Mus musculus. The experiment in a line: Toxicity in nude mouse xenografted with human A431 cells assessed as mortality at 200 mg/kg/day, po qd after 12 days. The class given is organism-based, A-431. Also noted: route oral. To be noted: in vivo, 288 h. The procedure, abridged:
as §1
A general note: A xenograft is tissue or cells of one species grown in another, often human tumour cells in immunodeficient mice.

Data set [4] in a line: Tmax in BALB/c mouse at 3 mg/kg, iv. The class given is ADME, organism-based. More on the design: dose 3 mg/kg, route intravenous. To be noted: in vivo. The procedure, abridged: (§2)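 Mice (12 per treatment group) received a single dose, either intravenously at 3 mg/kg or orally at 10 mg/kg. Plasma exposure was followed over 24 h to derive AUC(0–24 h) in μM·min, t1/2 and tmax in min, and Cmax in μM. Oral bioavailability (F%) was derived from the oral versus i.v. data.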

A short description of data set [5]: Cmax in BALB/c mouse at 10 mg/kg, po. The class given is ADME, organism-based. More on the design: dose 10 mg/kg, route oral. To be noted: in vivo. The gist of the method: as §2
Data set [6] in a line: Half life in BALB/c mouse at 3 mg/kg, iv. The class given is ADME, organism-based. Also noted: dose 3 mg/kg, route intravenous. Particulars: in vivo. The gist of the method:
as §2

The test system of data set [7] is Mus musculus. The experiment in a line: Oral bioavailability in BALB/c mouse at 10 mg/kg. The class given is ADME, organism-based. Particulars: in vivo. The gist of the method:
as §2

For data set [8], the target named is Voltage-gated inwardly rectifying potassium channel KCNH2 (Homo sapiens, UniProt Q12809). The experiment in a line: Inhibition of human ERG channel by patch clamp assay.
Voltage-gated inwardly rectifying potassium channel KCNH2, sequence (Q12809 whole entry): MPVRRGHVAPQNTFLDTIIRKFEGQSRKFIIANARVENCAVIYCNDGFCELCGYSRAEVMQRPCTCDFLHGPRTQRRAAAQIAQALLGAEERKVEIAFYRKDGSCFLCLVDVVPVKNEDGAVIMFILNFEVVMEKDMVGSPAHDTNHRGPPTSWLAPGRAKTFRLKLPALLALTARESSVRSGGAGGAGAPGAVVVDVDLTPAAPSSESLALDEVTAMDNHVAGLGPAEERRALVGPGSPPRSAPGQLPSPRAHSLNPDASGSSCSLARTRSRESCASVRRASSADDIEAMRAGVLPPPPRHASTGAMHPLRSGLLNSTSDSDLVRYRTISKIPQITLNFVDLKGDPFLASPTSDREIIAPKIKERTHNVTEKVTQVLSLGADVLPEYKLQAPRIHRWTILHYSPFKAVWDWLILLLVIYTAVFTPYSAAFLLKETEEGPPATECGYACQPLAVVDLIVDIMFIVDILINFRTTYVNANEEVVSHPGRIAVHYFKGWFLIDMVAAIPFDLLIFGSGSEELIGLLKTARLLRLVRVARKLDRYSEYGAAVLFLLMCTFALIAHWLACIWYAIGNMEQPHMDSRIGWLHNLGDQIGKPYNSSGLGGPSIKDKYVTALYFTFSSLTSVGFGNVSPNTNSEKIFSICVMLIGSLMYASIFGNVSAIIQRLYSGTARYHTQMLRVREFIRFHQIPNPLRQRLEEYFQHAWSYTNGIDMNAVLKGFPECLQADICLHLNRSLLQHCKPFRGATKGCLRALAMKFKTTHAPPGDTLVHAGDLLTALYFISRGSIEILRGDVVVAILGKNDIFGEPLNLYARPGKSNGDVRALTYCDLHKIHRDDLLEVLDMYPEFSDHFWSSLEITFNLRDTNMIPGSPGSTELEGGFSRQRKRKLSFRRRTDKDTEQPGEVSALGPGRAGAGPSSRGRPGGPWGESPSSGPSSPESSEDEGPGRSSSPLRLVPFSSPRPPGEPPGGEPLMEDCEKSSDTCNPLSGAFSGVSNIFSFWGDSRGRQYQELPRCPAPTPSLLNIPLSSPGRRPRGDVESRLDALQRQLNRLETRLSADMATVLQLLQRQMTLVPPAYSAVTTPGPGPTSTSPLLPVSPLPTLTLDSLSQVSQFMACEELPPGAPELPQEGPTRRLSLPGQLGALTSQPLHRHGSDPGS
The next data set deals with A-431. Put plainly: animal or person. The class given is functional, Homo sapiens. Particulars: Mus musculus, A-431, 288 h, route oral, read-out: TGI.
In data set [9] the target is T2, Epidermal growth factor receptor (Homo sapiens, UniProt P00533). To be noted: A-431, at 1 µM.
T2 sequence (P00533 whole entry): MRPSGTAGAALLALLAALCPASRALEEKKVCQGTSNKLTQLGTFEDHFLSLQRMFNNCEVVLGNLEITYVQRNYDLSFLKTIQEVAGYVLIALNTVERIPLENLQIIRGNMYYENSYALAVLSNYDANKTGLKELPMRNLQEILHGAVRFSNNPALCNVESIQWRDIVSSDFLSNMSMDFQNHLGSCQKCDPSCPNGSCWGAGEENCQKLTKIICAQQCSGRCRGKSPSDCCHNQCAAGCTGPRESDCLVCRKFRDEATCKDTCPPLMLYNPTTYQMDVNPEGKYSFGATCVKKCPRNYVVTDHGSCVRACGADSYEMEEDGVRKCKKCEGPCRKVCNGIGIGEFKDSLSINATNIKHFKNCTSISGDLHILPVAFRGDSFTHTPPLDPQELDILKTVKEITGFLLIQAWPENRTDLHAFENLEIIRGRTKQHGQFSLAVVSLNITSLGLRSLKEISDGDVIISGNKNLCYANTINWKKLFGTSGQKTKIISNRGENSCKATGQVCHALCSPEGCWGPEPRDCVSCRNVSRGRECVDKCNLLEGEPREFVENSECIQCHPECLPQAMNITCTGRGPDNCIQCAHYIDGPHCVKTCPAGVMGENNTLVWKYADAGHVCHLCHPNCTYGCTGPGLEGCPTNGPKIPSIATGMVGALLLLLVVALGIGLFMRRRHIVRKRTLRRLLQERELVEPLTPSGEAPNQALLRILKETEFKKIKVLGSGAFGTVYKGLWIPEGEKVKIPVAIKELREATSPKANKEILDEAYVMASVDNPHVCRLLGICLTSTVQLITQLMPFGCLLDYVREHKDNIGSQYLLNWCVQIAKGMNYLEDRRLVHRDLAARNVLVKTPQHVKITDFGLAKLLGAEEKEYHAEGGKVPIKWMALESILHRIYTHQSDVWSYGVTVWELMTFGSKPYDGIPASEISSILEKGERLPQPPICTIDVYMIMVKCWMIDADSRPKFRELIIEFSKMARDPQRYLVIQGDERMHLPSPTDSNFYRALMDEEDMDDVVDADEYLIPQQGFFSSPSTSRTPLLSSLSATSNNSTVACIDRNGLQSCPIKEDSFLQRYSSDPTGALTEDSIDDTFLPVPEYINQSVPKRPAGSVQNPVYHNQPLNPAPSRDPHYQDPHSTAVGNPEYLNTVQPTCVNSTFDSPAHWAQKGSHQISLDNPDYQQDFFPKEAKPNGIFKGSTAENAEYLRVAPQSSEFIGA
Data set [10] in a line: Tmax in BALB/c mouse at 10 mg/kg, po. In kind it is ADME, organism-based. Also noted: dose 10 mg/kg, route oral. Particulars: in vivo. The procedure, abridged: as §2
The subject of data set [11] is Mus musculus. Put plainly: AUC (0 to 24 hrs) in BALB/c mouse at 3 mg/kg, iv. More on the design: time < 24 hr, dose 3 mg/kg, route intravenous. To be noted: in vivo. The class given is ADME, organism-based, Plasma. The gist of the method: as §2
Data set [12] can be described thus: Half life in BALB/c mouse at 10 mg/kg, po. In kind it is ADME, organism-based. Particulars: in vivo. More on the design: dose 10 mg/kg, route oral. The procedure, abridged: as §2
Data set [13] has as its system Mus musculus. Put plainly: AUC (0 to 24 hrs) in BALB/c mouse at 10 mg/kg, po. The class given is ADME, organism-based, Plasma. Particulars: in vivo. Also noted: time < 24 hr, dose 10 mg/kg, route oral. The gist of the method:
as §2

Data set [14] in a line: Cmax in BALB/c mouse at 3 mg/kg, iv. In kind it is ADME, organism-based. Particulars: in vivo. Also noted: dose 3 mg/kg, route intravenous. The procedure, abridged:
as §2

Data set [15] deals with T2, Epidermal growth factor receptor. Put plainly: Inhibition of wild type EGFR (unknown origin) incubated for 5 mins prior to ATP addition measured after 30 mins by HTRF method. For orientation: TR-FRET usually uses a lanthanide donor and a delayed reading to cut background.
Data set [16] shares this target. The experiment in a line: Ratio of IC50 for wild type EGFR in human A431 cells to IC50 for wild type EGFR (unknown origin). The class given is cell-based. Particulars: A-431.

Cytochrome P450 2D6, sequence (P10635 whole entry): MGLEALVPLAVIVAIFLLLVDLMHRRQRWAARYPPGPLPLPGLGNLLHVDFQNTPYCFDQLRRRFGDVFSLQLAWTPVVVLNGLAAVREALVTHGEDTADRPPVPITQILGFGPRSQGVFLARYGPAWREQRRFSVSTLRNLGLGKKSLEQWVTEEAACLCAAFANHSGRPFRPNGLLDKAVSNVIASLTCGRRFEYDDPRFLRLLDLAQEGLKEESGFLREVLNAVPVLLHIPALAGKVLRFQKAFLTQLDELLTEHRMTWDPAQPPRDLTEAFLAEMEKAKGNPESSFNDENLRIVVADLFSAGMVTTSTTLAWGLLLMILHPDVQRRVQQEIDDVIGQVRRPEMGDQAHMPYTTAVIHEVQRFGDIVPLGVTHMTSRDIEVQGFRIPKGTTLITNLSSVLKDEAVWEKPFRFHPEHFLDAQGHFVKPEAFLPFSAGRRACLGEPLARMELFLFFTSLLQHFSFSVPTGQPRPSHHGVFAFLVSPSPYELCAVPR

Broadly, the IC50 is the midpoint of a concentration-inhibition curve. In the case of `CN(C)C/C=C/C(=O)N1CCOc2cc3ncnc(Nc4ccc(OCc5cccc(F)c5)c(Cl)c4)c3cc21`, the IC50 at Cytochrome P450 2D6, on Cytochrome P450 3A4, in the data set with K562, on Cytochrome P450 1A2, on Cytochrome P450 2C9 and in the data set with A549 was over 10 µM throughout. This compound displayed an IC50 with SW-620 of 6.2 µM. In addition, in [1], the inhibition entry is “Active”.

Consider `COc1cc2ncnc(Nc3ccc(F)c(Cl)c3)c2cc1OCCCN1CCOCC1` [GEFITINIB], for which the Activity result with Mus musculus [2] and in the data set with Mus musculus [3] was “Non-toxic” each time.

For orientation: Tmax means the time at which the peak concentration occurs. What is called Cmax is the highest concentration seen after dosing. As usually defined, the half-life is the time in which the quantity being followed falls by half. As usually defined, the AUC is the area under the concentration-time curve, a measure of exposure. Take `CN(C)C/C=C/C(=O)N1CCOc2cc3ncnc(Nc4ccc(F)c(Cl)c4)c3cc21`: the IC50 (on Cytochrome P450 2D6; on Cytochrome P450 3A4; with K562; at Cytochrome P450 1A2; in [8]; at Cytochrome P450 2C9) was over 10 µM each time. In addition, the IC50 in the data set on A549 is over 10 µM; in the data set with SW-620, 25.4 µM. For the same compound, the time of peak concentration (Tmax) in data set [4] was 2 min; in data set [10] it was 0.75 h. The peak concentration (Cmax) in data set [5] came to 360 nM; in data set [14] it was 290 nM. Moreover, the half-life came out at 12.7 h in data set [6] and 9.13 h in data set [12]. In the data set with Mus musculus [7], the F is 26.1%. The inhibition result in data set [1] and in [9] was “Active” in each case. Besides, the inhibition in vivo at 200 mg/kg/day in the data set on A-431 came to 66.8%. The Activity entry with Mus musculus [2] and with Mus musculus [3] was “Non-toxic” throughout. Besides, the AUC is 25.4 µM·min with Mus musculus [11] and 133 µM·min in the data set with Mus musculus [13].

In data set [15], `Fc1ccc(Nc2ncnc3cc4c(cc23)NCCO4)cc1Cl` had an IC50 of 0.00129 µM. The Ratio IC50 in [16] turned out to be 20000.
